This note sets out measurements from ChEMBL document CHEMBL1147781, “Design, synthesis and in vitro antimalarial activity of an acylhydrazone library” (Bioorg Med Chem Lett, 2006).

For test [1], the system named is Plasmodium falciparum. Description: Antimalarial activity against chloroquine-resistant Plasmodium falciparum FcB1. The test is classed as functional, organism-based. Summed up:
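P. falciparum FcB1 (chloroquine-resistant) growth inhibition; IC50 reported as mean ± SD of two to three independent experiments.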

Test [2] concerns MRC5. Description: Relative antimalarial activity to cytotoxicity as selectivity index (CC50/IC50). The test is classed as functional.
The test system of test [3] is MRC5. Nature of the test: Cytotoxicity against human diploid embryonic lung MRC5 cells by colorimetric MTT assay. The test is classed as functional. Summed up: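 Human MRC5 cells were used, with the value reported as CC50 in µM. Results are given as the mean ± SD of two to three independent experiments.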
Background: Formazan colour is commonly taken as a measure of viable cells.

Test [4] deals with Plasmodium falciparum. Description: Growth inhibition of chloroquine-resistant Plasmodium falciparum FcB1 at 1 uM. It counts as functional.

Structures are written as SMILES.

For `Cc1ccc(O)c(/C=N/NC(=O)c2ccc(C(C)(C)C)cc2)c1`, in test [1], half-maximal inhibition (IC50) was put at 2200 nM. Further, the Ratio CC50/IC50 in test [2] was determined as 7.4. In addition, in test [3], the half-maximal cytotoxic concentration (CC50) (commonly the concentration that lowers cell viability or growth by half) was 16300 nM. Moreover, the inhibition (as a rule, the change of the read-out against control, counted positive when it falls) at 1 µM in test [4] was found to be 65%.
The corresponding values for `CC(C)(C)c1ccc(O)c(/C=N/NC(=O)c2cccs2)c1` are 1600 nM, 7.5, 12000 nM and 52%.
On to `CCN(CC)c1ccc(/C=N/NC(=O)c2ccc(C(C)(C)C)cc2)c(O)c1`, for which the concentration for half-maximal inhibition (IC50) – broadly, the point on the concentration scale where inhibition reaches its midpoint – in test [1] was determined as 900 nM. Further, in test [2], the “Ratio CC50/IC50” value turned out to be 1. The same compound yielded a CC50 in test [3] of 1100 nM. Besides, the inhibition at 1 µM in test [4] was found to be 73%.
On the same counts, the results for `CC(C)(C)c1ccc(O)c(/C=N/NC(=O)c2ccccc2)c1` are 1300 nM, 2, 2600 nM and 59%.
The corresponding values for `CCN(CC)c1ccc(/C=N/NC(=O)c2ccc([N+](=O)[O-])cc2)c(O)c1` are 1000 nM, 2.5, 2500 nM and 69%.
